According to ChEMBL document CHEMBL5329186, “Identification of novel 1,2,3-triazole isatin derivatives as potent SARS-CoV-2 3CLpro inhibitors via click-chemistry-based rapid screening” (RSC Med Chem, 2023):
The source made the active and inactive calls. The calls are words filed in the database; no cut-off is given here.

How the values were obtained:
[1] = target: Replicase polyprotein 1ab (Severe acute respiratory syndrome coronavirus 2) (UniProt P0DTD1); test: Inhibition of SARS-CoV-2 MPro at 5 uM using MCAAVLQSGFR-Lys(Dnp)-Lys-NH2 as substrate in presence of DTT incubated for 10 mins by FRET assay
Procedure, shortened: (§1)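 3CLpro FRET assay at 5 μM compound, run as the standard protocol (10 min 37 °C preincubation, ex 320/em 405 nm kinetic read). The assay buffer either contained 4 mM DL-dithiothreitol or had none added. Ebselen served as the control.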

[2] = target: Replicase polyprotein 1ab (Severe acute respiratory syndrome coronavirus 2) (UniProt P0DTD1); test: Inhibition of SARS-CoV-2 MPro at 5 uM using MCAAVLQSGFR-Lys(Dnp)-Lys-NH2 as substrate incubated for 10 mins by FRET assay; procedure, shortened: as §1
[3] = target: Replicase polyprotein 1ab (Severe acute respiratory syndrome coronavirus 2) (UniProt P0DTD1); test: Inhibition of SARS-CoV-2 MPro at 1 uM using MCAAVLQSGFR-Lys(Dnp)-Lys-NH2 as substrate incubated for 10 mins by FRET assay relative to control
[4] = target: Replicase polyprotein 1ab (Severe acute respiratory syndrome coronavirus 2, UniProt P0DTD1); test: Inhibition of SARS-CoV-2 MPro using MCAAVLQSGFR-Lys(Dnp)-Lys-NH2 as substrate incubated for 10 mins by FRET assay
Procedure, shortened: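 Same 3CLpro FRET protocol (enzyme working 1.5 μM, substrate 500 μM, Tris/NaCl/glycerol buffer pH 7.3, 10 min 37 °C preincubation, ex 320/em 405 nm kinetic read for 10 min). Compounds were tested at 0.1, 0.5, 1 and 5 μM from 5 mM DMSO stocks. IC50 is the average of three independent experiments.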

[5] = Cytotoxicity against African green monkey Vero E6 assessed as inhibition of cell growth incubated for 26 hrs; assay type: toxicity, cell-based; details: chlorocebus sabaeus, Vero E6 cells (Vero C1008)
Procedure, shortened: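 Vero E6 cells were seeded at 1.7 × 10^4/well in DMEM high glucose/10% FBS and grown 24 h at 37 °C, 5% CO2. Compound was then added in DMEM/5% FBS, final 1% DMSO, for 26 h. Viability was read with the CellTiter 96 aqueous nonradioactive proliferation assay. Values are averages of three or more replicate assays.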

Vero C1008 = test: Cytotoxicity against African green monkey Vero E6 assessed as inhibition of cell growth at 20 uM incubated for 26 hrs; assay type: toxicity, cell-based; details: chlorocebus sabaeus, vero c1008, 26 h

Row | SMILES | inhibition [1] | inhibition [2] | inhibition [3] [%] | IC50 [4] [nM] | CC50 at 26 h [5] [nM] | Activity (Vero C1008)
1 | O=c1c2ccccc2[se]n1-c1ccccc1 | inactive | Active | – | – | – | –
2 | NC(=O)c1ccc2c(c1)C(=O)C(=O)N2Cc1cn(Cc2cccc(Cl)c2)nn1 | Active | Active | 76.4 | 440 | > 20000 | Not Active
3 | NC(=O)c1ccc2c(c1)C(=O)C(=O)N2Cc1cn(Cc2ccc(S(N)(=O)=O)cc2)nn1 | – | – | 73.3 | 1120 | > 20000 | Not Active
4 | NC(=O)c1ccc2c(c1)C(=O)C(=O)N2Cc1ccc2ccccc2c1 | Active | Active | 87.3 | 300 | < 2200 | Not Active
5 | NC(=O)c1ccc2c(c1)C(=O)C(=O)N2Cc1cn(Cc2ccc(C(F)(F)F)cc2F)nn1 | – | – | 78.1 | 530 | > 20000 | Not Active
